Measured values as given in ChEMBL document CHEMBL4373712, “Bioactivatable Pseudotripeptidization of Cyclic Dipeptides To Increase the Affinity toward Oligopeptide Transporter 1 for Enhanced Oral Absorption: An Application to Cyclo(l-Hyp-l-Ser) (JBP485)” (J Med Chem, 2019).

Assays:
[1] = Apparent permeability across human Caco2 cells at 0.5 mM measured after 5 to 60 mins by UPLC-MS/MS analysis; assay type: ADME, cell-based; details: caco-2, 500 µM
How it was run: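 Caco-2 cells grown on 0.4 µm transwell inserts; monolayers used only with TEER >300 Ω/cm². Compound at 0.5 mM in apical pH 6.0 HBSS, basolateral pH 7.4 HBSS, 37 °C. Basolateral samples taken at 5, 15, 30, 45 and 60 min. Quantified by UPLC-MS/MS; Papp from steady-state flux, area and initial donor concentration. Three repeats.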

[2] = Half life in Sprague-Dawley rat intestinal homogenates at 5 mM by HPLC analysis; assay type: ADME, tissue-based, Intestine
How it was run: (§1)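 Jejunum and liver homogenates from male SD rats in pH 7.4 PBS, adjusted to 200 µg/mL protein, and rat plasma. Each incubated with compound at 5 mM at 37 °C.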

[3] = Half life in Sprague-Dawley rat liver homogenates at 5 mM by HPLC analysis; assay type: ADME, tissue-based; how it was run: as §1
[4] = Half life in pH 5.8 phosphate buffer at 5 mM by HPLC analysis; assay type: physicochemical
How it was run: (§2)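 Compound at 5 mM in 0.1 M HCl, pH 4.5 acetate buffer, pH 5.8/6.8/7.2 phosphate buffers, SGF (pH 1.2) and SIF (pH 6.8), prepared per Chinese Pharmacopoeia. Samples taken at 0-20 h and analyzed by HPLC-UV. k = 2.303×slope of log C versus time; t1/2 = 0.693/k.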

[5] = target: T1, Solute carrier organic anion transporter family member 2B1 (Homo sapiens, UniProt O94956); test: Substrate activity at OATPB in human Caco2 cells assessed as protein-mediated drug uptake at 0.5 mM measured after 10 mins in absence of OATPB substrate captopril by UPLC-MS/MS analysis; details: caco-2, 10 min, 500 µM
T1 sequence (O94956 whole entry): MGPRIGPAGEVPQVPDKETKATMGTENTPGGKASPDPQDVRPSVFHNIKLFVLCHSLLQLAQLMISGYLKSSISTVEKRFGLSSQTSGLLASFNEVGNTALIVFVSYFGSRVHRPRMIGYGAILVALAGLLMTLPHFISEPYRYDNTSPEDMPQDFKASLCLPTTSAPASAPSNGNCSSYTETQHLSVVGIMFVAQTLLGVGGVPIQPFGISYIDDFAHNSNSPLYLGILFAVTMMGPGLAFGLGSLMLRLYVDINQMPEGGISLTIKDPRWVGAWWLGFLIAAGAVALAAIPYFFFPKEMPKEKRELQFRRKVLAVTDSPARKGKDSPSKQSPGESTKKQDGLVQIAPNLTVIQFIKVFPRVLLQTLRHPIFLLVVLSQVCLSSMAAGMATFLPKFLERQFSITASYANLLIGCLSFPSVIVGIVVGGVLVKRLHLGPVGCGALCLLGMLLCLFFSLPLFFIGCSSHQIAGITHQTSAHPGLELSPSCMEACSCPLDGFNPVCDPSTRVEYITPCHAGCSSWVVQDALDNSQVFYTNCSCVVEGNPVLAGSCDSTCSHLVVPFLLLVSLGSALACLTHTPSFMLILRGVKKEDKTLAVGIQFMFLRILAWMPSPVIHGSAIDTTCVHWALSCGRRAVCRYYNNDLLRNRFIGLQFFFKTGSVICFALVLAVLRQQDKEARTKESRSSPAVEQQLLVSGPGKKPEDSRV

[6] = Half life in 0.1 M HCl at 5 mM by HPLC analysis; assay type: physicochemical; how it was run: as §2
[7] = target: T2, Solute carrier family 15 member 1 (Rattus norvegicus, UniProt P51574); test: Substrate activity at PEPT1 in Sprague-Dawley rat jejunum assessed as effective permeability at 5 mM measured after 15 to 120 mins by HPLC analysis; assay type: ADME, tissue-based; details: 5000 µM
T2 sequence (P51574 whole entry): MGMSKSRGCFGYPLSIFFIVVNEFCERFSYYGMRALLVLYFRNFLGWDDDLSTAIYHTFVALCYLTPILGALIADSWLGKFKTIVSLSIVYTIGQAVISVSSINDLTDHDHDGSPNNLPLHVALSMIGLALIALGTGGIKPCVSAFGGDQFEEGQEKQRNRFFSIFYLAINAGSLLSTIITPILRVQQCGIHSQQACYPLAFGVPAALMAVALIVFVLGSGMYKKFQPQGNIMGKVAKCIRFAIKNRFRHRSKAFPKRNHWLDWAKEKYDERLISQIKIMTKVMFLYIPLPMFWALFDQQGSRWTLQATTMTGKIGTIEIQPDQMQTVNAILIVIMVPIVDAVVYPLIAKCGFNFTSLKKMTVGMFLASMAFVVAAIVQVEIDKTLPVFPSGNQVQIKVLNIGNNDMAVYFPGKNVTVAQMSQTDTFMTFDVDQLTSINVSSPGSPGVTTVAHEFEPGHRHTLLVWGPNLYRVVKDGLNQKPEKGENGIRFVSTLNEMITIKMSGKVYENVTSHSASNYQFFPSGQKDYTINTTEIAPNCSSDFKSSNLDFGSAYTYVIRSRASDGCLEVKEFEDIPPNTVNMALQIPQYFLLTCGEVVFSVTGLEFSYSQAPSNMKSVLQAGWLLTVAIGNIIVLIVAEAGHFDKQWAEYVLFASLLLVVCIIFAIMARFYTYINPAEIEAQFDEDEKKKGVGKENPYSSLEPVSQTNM
How it was run: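 In situ single-pass jejunal perfusion in fasted (12 h) male SD rats anaesthetised with urethane 1.5 g/kg i.p. About 10 cm of jejunum was perfused at 0.2 mL/min with pH 6.0 HEPES buffer containing 5 mM compound. Outflow was collected 15–120 min after steady state and assayed by HPLC. Peff was calculated from outlet/inlet concentration and volume ratios and segment radius and length.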

[8] = Half life in pH 4.5 acetate buffer at 5 mM by HPLC analysis; assay type: physicochemical; how it was run: as §2
[9] = Half life in pH 6.8 phosphate buffer at 5 mM by HPLC analysis; assay type: physicochemical; how it was run: as §2
[10] = Half life in pH 1.2 simulated gastric fluid at 5 mM by HPLC analysis; assay type: ADME; how it was run: as §2
[11] = Half life in pH 7.2 phosphate buffer at 5 mM by HPLC analysis; assay type: physicochemical; how it was run: as §2

| Compound | Papp [1] | half-life at 5000 µM [2] [h] | half-life at 5000 µM [3] [h] | half-life at 5000 µM [4] [h] | Drug uptake [5] | half-life at 5000 µM [6] [h] | Peff [7] | half-life at 5000 µM [8] [h] | half-life at 5000 µM [9] [h] | half-life at 5000 µM [10] [h] | half-life at 5000 µM [11] [h] |
| --- | --- | --- | --- | --- | --- | --- | --- | --- | --- | --- | --- |
| O=C1N[C@@H](CO)C(=O)N2C[C@H](O)C[C@@H]12 | Impermeable | > 20 | > 20 | > 20 | Not Active | > 20 | Permeable | > 20 | > 20 | > 20 | > 20 |
| CC(C)[C@H](N)C(=O)OC[C@@H]1NC(=O)[C@@H]2C[C@@H](O)CN2C1=O | Permeable | < 0.16 | 0.86 | > 20 | Not Active | > 20 | Permeable | > 20 | 7.7 | > 20 | 5.5 |
